Results taken from ChEMBL document CHEMBL4219023, “Synthesis and biological activity of novel tert-amylphenoxyalkyl (homo)piperidine derivatives as histamine H3R ligands” (Bioorg Med Chem, 2017).
Activity calls are given as the source filed them. The calls are words filed in the database; no cut-off is given here.

Legend:
Histamine H3 receptor [1] = target: T1, Histamine H3 receptor (Homo sapiens, UniProt Q9Y5N1); test: Displacement of [125I]Iodoproxyfan from recombinant human histamine H3 receptor expressed in CHOK1 cell membranes after 90 mins
Outline: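 Membranes of CHO-K1 cells expressing hH3R were incubated 90 min at 25 °C, shaken at 250 rpm, with [125I]iodoproxyfan (16–50 pM) and test compound. Nonspecific binding was defined with 1 μM imetit. Separation by filtration on PEI-treated GF/B filters. Ki obtained from IC50 by Cheng-Prusoff.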

Mus musculus [2] = test: Anticonvulsant activity in CF-1 albino mouse assessed as protection against maximal electroshock-induced seizures at 30 mg/kg, ip after 0.5 hrs; assay type: functional, organism-based
Outline: (§1)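 Male CF-1 albino mice received compound i.p. as a suspension in 0.5% methylcellulose (30, 100 or 300 mg/kg). Maximal electroshock seizure test read 0.5 h and 4 h after dosing. Result given as animals protected/animals tested.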

Mus musculus [3] = test: Anticonvulsant activity in CF-1 albino mouse assessed as protection against maximal electroshock-induced seizures at 30 mg/kg, ip after 4 hrs; assay type: functional, organism-based; outline: as §1
Mus musculus [4] = test: Anticonvulsant activity in CF-1 albino mouse assessed as protection against maximal electroshock-induced seizures at 100 mg/kg, ip after 0.5 hrs; assay type: functional, organism-based; outline: as §1
Mus musculus [5] = test: Anticonvulsant activity in CF-1 albino mouse assessed as protection against maximal electroshock-induced seizures at 100 mg/kg, ip after 4 hrs; assay type: functional, organism-based; outline: as §1
Mus musculus [6] = test: Anticonvulsant activity in CF-1 albino mouse assessed as protection against maximal electroshock-induced seizures at 300 mg/kg, ip after 0.5 hrs; assay type: functional, organism-based; outline: as §1
Mus musculus [7] = test: Anticonvulsant activity in CF-1 albino mouse assessed as protection against subcutaneous pentetrazole-induced seizures at 30 mg/kg, ip after 0.5 hrs; assay type: functional, organism-based
Mus musculus [8] = test: Anticonvulsant activity in CF-1 albino mouse assessed as protection against subcutaneous pentetrazole-induced seizures at 30 mg/kg, ip after 4 hrs; assay type: functional, organism-based
Mus musculus [9] = test: Anticonvulsant activity in CF-1 albino mouse assessed as protection against subcutaneous pentetrazole-induced seizures at 100 mg/kg, ip after 0.5 hrs; assay type: functional, organism-based
Mus musculus [10] = test: Anticonvulsant activity in CF-1 albino mouse assessed as protection against subcutaneous pentetrazole-induced seizures at 100 mg/kg, ip after 4 hrs; assay type: functional, organism-based
Mus musculus [11] = test: Neurotoxicity in CF-1 albino mouse assessed as tremor at 30 mg/kg, ip after 0.5 hrs by rotarod test; assay type: toxicity, organism-based; details: in vivo, 100 mg/kg, in the assay text read “100 mg/kg” for “30 mg/kg”
Outline: (§2)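 Male CF-1 mice were dosed i.p. with compound suspended in 0.5% methylcellulose (30, 100 or 300 mg/kg). Neurotoxicity was scored by rotarod 0.5 h and 4 h after dosing, as animals showing toxicity/animals tested. Type of toxicity was noted, e.g. inability to grasp the rod, tremors, death.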

Mus musculus [12] = test: Neurotoxicity in CF-1 albino mouse assessed as continuous seizure activity at 100 mg/kg, ip after 0.5 hrs by rotarod test; assay type: toxicity, organism-based; details: in vivo
Outline: (§3)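 Anticonvulsant Screening Program (NINDS) Phase 1 neurotoxicity screen in male albino CF-1 mice. Compounds were given i.p. as suspensions in 0.5% methylcellulose at 30, 100 and/or 300 mg/kg, and animals were observed 0.5 h and 4 h after dosing. The rotarod test was scored as number of animals showing toxicity over number tested, with the kind of toxicity recorded: inability to grasp rotorod, death, diarrhea, continuous seizure activity, loss of righting reflex, myoclonic jerks or tremors.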

Mus musculus [13] = test: Neurotoxicity in CF-1 albino mouse at 30 mg/kg, ip after 4 hrs by rotarod test; assay type: toxicity, organism-based; details: in vivo; outline: as §2
[14] = Lipophilicity of compound by RP-TLC analysis; assay type: physicochemical; details: methanol:acetic acid:water
Outline: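 Reversed-phase TLC on RP-18 plates with methanol:acetic acid:water mobile phase (acid constant at 10%, methanol 85–55% in 5% steps). Spots visualised with iodine. RM values were derived from Rf and extrapolated to zero methanol to give RM0.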

Mus musculus [15] = test: Neurotoxicity in CF-1 albino mouse assessed as death at 300 mg/kg, ip after 0.5 hrs by rotarod test; details: in vivo
Mus musculus [16] = test: Neurotoxicity in CF-1 albino mouse assessed as unable to grasp at 30 mg/kg, ip after 0.5 hrs by rotarod test; assay type: toxicity, organism-based; details: in vivo, 100 mg/kg, in the assay text read “100 mg/kg” for “30 mg/kg”; outline: as §2
Mus musculus [17] = test: Anticonvulsant activity in CF-1 albino mouse assessed as protection against subcutaneous pentetrazole-induced seizures at 300 mg/kg, ip after 0.5 hrs; assay type: functional, organism-based
Mus musculus [18] = test: Anticonvulsant activity in CF-1 albino mouse assessed as protection against subcutaneous pentetrazole-induced seizures at 300 mg/kg, ip after 4 hrs; assay type: functional, organism-based
Mus musculus [19] = test: Neurotoxicity in CF-1 albino mouse at 30 mg/kg, ip after 0.5 hrs by rotarod test; assay type: toxicity, organism-based; details: in vivo; outline: as §2
Mus musculus [20] = test: Neurotoxicity in CF-1 albino mouse at 100 mg/kg, ip after 4 hrs by rotarod test; assay type: toxicity, organism-based; details: in vivo; outline: as §2
Rattus norvegicus = test: Anticonvulsant activity in albino Sprague-Dawley rat assessed as protection against maximal electroshock-induced seizures at 30 mg/kg, po after 0.5 to 4 hrs; assay type: functional, organism-based
Outline: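 Male Sprague-Dawley rats, four per group, were given compound orally at a fixed 30 mg/kg in 0.5% methylcellulose suspension. Maximal electroshock test was read at 0.5 h and 4 h.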

HEK293 = test: Cytotoxicity against HEK293 cells assessed as reduction in cell viability after 48 hrs by EZ4U Non-radioactive cell proliferation assay; assay type: cell-based; details: Homo sapiens, HEK293, 48 h
Outline: (§4)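 IMR-32 cells (2×10^4/well) or HEK-293 cells (1.5×10^4/well) in DMEM with 10% FBS were preincubated 24 h at 37 °C, 5% CO2. Compounds from 25 mM DMSO stocks were added at final 0.01–250 μM, with DMSO ≤1%. After 48 h, EZ4U label was added for 5 h and absorbance read at 492 nm.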

IMR-32 = test: Cytotoxicity against human IMR32 cells assessed as reduction in cell viability after 48 hrs by EZ4U Non-radioactive cell proliferation assay; assay type: cell-based; details: IMR-32, 48 h; outline: as §4
CYP3A4 = CYP3A4 (Homo sapiens, UniProt P08684); test: Activation of recombinant human CYP3A4 using Luciferin-BE as substrate at 25 uM in presence of NADPH by P450-Glo luminescence assay relative to control; assay type: ADME; details: recombinant human CYP3A4, probe Luciferin-PPXE, in the assay text read “Luciferin-PPXE” for “Luciferin-BE”, read-out: Activity
Outline: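 Recombinant human CYP3A4 P450-Glo luminescence assay: enzyme converts luciferin substrate to D-luciferin, then firefly luciferase is added and light output read as a measure of CYP3A4 activity. Final ligand concentrations 0.025–25 μM.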

[21] = Drug metabolism in pooled human liver microsomes assessed as 2-(4-(5-(azepan-1-yl)pentyloxy)phenyl)propan-1-ol metabolite formation at 50 uM after 2 hrs in presence of NADPH by LC/MS analysis; assay type: ADME, microsome
Outline: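 Pooled human liver microsomes (1 mg/ml) in 0.1 M Tris-HCl pH 7.4 with compound at 50 μM. After 5 min preincubation at 37 °C, reaction was started with NADPH regeneration system and run 2 h at 37 °C. Stopped with cold methanol and centrifuged. Supernatant analysed by UPLC-ESI tandem quadrupole MS.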

[22] = Safety index, ratio of compound IC50 to doxorubicin IC50 for HEK293 cells after 48 hrs by EZ4U non-radioactive cell proliferation assay; assay type: ADME, cell-based; details: human, read-out: Ratio IC50
[23] = Safety index, ratio of compound IC50 to doxorubicin IC50 for human IMR32 cells after 48 hrs by EZ4U Non-radioactive cell proliferation assay; assay type: ADME, cell-based; details: IMR-32 cells, read-out: Ratio IC50
Histamine H3 receptor [24] = target: T1, Histamine H3 receptor; test: Displacement of [3H]Nalpha-Methylhistamine from recombinant human histamine H3 receptor expressed in HEK293 cell membranes after 90 mins by liquid scintillation counting analysis
Mus musculus [25] = test: Neurotoxicity in CF-1 albino mouse assessed as death at 300 mg/kg, ip after 0.5 hrs by rotarod test; assay type: toxicity, organism-based; details: in vivo; outline: as §3
Mus musculus [26] = test: Neurotoxicity in CF-1 albino mouse assessed as diarrhea at 300 mg/kg, ip after 0.5 hrs by rotarod test; assay type: toxicity, organism-based; details: in vivo; outline: as §3
Mus musculus [27] = test: Neurotoxicity in CF-1 albino mouse assessed as continuous seizure activity at 300 mg/kg, ip after 0.5 hrs by rotarod test; assay type: toxicity, organism-based; details: in vivo; outline: as §3
Mus musculus [28] = test: Neurotoxicity in CF-1 albino mouse assessed as diarrhea at 100 mg/kg, ip after 0.5 hrs by rotarod test; assay type: toxicity, organism-based; details: in vivo; outline: as §3
Mus musculus [29] = test: Anticonvulsant activity in CF-1 albino mouse assessed as protection against maximal electroshock-induced seizures at 300 mg/kg, ip after 4 hrs; assay type: functional, organism-based; outline: as §1

T1 sequence (Q9Y5N1 whole entry): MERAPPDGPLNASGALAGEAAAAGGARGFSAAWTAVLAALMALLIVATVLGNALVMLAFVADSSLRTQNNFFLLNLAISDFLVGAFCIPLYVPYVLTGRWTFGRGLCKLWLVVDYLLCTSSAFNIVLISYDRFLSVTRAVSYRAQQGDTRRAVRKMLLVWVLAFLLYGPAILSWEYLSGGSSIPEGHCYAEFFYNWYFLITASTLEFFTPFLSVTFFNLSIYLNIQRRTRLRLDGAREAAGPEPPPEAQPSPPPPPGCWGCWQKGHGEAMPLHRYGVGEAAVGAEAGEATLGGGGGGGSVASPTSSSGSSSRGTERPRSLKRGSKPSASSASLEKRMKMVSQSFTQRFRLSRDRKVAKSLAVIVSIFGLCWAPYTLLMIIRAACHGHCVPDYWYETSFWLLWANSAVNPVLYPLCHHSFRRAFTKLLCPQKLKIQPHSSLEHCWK
CYP3A4, sequence (P08684 whole entry): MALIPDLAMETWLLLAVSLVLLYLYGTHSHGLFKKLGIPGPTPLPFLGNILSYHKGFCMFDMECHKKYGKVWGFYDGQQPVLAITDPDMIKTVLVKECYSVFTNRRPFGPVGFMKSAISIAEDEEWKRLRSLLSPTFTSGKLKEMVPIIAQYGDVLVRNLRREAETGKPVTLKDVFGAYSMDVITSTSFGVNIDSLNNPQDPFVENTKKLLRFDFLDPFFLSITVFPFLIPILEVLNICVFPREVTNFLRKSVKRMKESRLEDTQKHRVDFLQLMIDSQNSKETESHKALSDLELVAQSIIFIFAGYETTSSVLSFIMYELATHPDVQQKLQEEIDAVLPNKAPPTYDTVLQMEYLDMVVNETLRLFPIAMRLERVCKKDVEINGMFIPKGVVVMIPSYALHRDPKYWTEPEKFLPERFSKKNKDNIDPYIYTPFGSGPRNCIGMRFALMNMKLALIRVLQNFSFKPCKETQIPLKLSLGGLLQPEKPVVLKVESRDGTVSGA

SMILES | Ki (Histamine H3 receptor [1]) [nM] | Activity (Mus musculus [2]) | Activity (Mus musculus [3]) | Activity (Mus musculus [4]) | Activity (Mus musculus [5]) | Activity (Mus musculus [6]) | Activity (Mus musculus [7]) | Activity (Mus musculus [8]) | Activity (Mus musculus [9]) | Activity (Mus musculus [10]) | Activity (Mus musculus [13]) | Rm [14] | Activity (Mus musculus [15]) | Activity (Mus musculus [17]) | other results
CCC(C)(C)c1ccc(OCCCCCCN2CCCC(C)C2)cc1.O=C(O)C(=O)O (centres undefined) | 33.8 | Active | inactive | Active | Active | Active | inactive | inactive | inactive | inactive | Non-Toxic | 2.521 | Toxic | – | Activity (Mus musculus [11]): Toxic; Activity (Mus musculus [12]): Toxic
CCC(C)(C)c1ccc(OCCCCCCN2CCCCCC2)cc1.O=C(O)C(=O)O | 41.2 | inactive | inactive | Active | inactive | – | inactive | inactive | inactive | inactive | Non-Toxic | 2.567 | Toxic | – | Activity (Mus musculus [16]): Toxic
CCC(C)(C)c1ccc(OCCCCCCCCN2CCCC(C)C2)cc1.O=C(O)C(=O)O (centres undefined) | 121 | inactive | inactive | – | Active | Active | inactive | inactive | inactive | inactive | Non-Toxic | 3.562 | – | inactive | Activity (Mus musculus [18]): inactive; Activity (Mus musculus [19]): Non-Toxic; Activity (Mus musculus [20]): Non-Toxic; Activity (Rattus norvegicus): inactive
CCC(C)(C)c1ccc(OCCCCCN2CCCCCC2)cc1.O=C(O)C(=O)O | 21.4 | Active | inactive | Active | – | – | inactive | inactive | inactive | inactive | Non-Toxic | 2.389 | – | – | IC50 (HEK293): 39400 nM; IC50 (IMR-32): 12300 nM; activity at 25 µM (CYP3A4): 76%; Activity (Mus musculus [19]): Non-Toxic; Drug metabolism [21]: Metabolite_Detected; selectivity ratio at 48 h [22]: 50 to 90; selectivity ratio at 48 h [23]: > 1000
CCC(C)(C)c1ccc(OCCCCN2CCC(C)CC2)cc1.O=C(O)C(=O)O | – | Active | inactive | Active | inactive | – | inactive | inactive | Active | – | Non-Toxic | – | Toxic | Active | Ki (Histamine H3 receptor [24]): 238 nM; Activity (Mus musculus [25]): Toxic; Activity (Mus musculus [26]): Toxic; Activity (Mus musculus [27]): Toxic
CCC(C)(C)c1ccc(OCCCCN2CCCCCC2)cc1.O=C(O)C(=O)O | – | inactive | inactive | Active | Active | – | – | – | – | – | Non-Toxic | 2.292 | Toxic | – | Ki (Histamine H3 receptor [24]): 68 nM; Activity (Mus musculus [25]): Toxic; Activity (Mus musculus [26]): Toxic; Activity (Mus musculus [28]): Toxic
CCC(C)(C)c1ccc(OCCCCCCCN2CCCC(C)C2)cc1.O=C(O)C(=O)O (centres undefined) | 36.6 | inactive | inactive | – | Active | Active | inactive | inactive | inactive | inactive | Non-Toxic | 2.983 | – | inactive | Activity (Mus musculus [29]): inactive
